Active and inactive are the calls of the source. The rule behind the calls is not given here.
Legend:
MCF7 [1] = assay: Induction of cell cycle arrest in human MCF7 cells assessed as accumulation of cells at G1 phase measured at 2 uM by BrdU/PI staining based flow cytometric analysis (reference value: 65.2%); assay type: functional
MDA-MB-436 = assay: Downregulation of EZH2 in human MDA-MB-436 cells at 2 uM for 2 days by immunoblot analysis; assay type: functional, cell-based; settings: time 2.0 day
MDA-MB-231 [2] = assay: Antiproliferative activity in human MDA-MB-231 cells expressing vector assessed as increase in SA-beta-gal positive cells by SA-beta-gal staining analysis (reference value: 6.5+/-4%); assay type: functional
MCF7 [3] = assay: Effect on human MCF7 cells assessed as decrease in H3K27me3 level at 2 uM in presence of adriamycin by immunoblot analysis; assay type: functional, cell-based
Outline: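 Immunoblot of MDA-MB-231 and MCF7 lysates after 0.005 µg/ml adriamycin with or without 2 µM GSK343, or DMSO. α-Tubulin and total H3 used as loading controls.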

MDA-MB-231 [4] = assay: Induction of apoptosis in human MDA-MB-231 cells assessed as increase in accumulation of cells at G1 phase in presence of adriamycin by BrdU/PI-based cell cycle analysis; assay type: functional
Outline: (§1)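 Cell cycle by BrdU/PI staining and flow cytometry, giving G1, S and G2 fractions. Cells received 0.005 µg/ml adriamycin with or without 2 µM GSK343, or DMSO. Mean ± SD.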

MDA-MB-231 [5] = assay: Induction of apoptosis in human MDA-MB-231 cells assessed as decrease in accumulation of cells at S phase in presence of adriamycin by BrdU/PI-based cell cycle analysis; assay type: functional; outline: as §1

CCCc1cc(C)[nH]c(=O)c1CNC(=O)c1cc(-c2ccnc(N3CCN(C)CC3)c2)cc2c1cnn2C(C)C was tested, and the Activity (MCF7 [1]) was 66.1%, the Activity (MDA-MB-436) was “Active” and the Activity (MDA-MB-231 [2]) was 45.6%. The Activity (MCF7 [3]) was “inactive”, the Activity (MDA-MB-231 [4]) was “Active” and the Activity (MDA-MB-231 [5]) was “Active”.

From ChEMBL document CHEMBL5715960, “Epigenetic Co-Deregulation of EZH2/TET1 is a Senescence-Countering, Actionable Vulnerability in Triple-Negative Breast Cancer” (Theranostics, 2019)
